# Screens as filed in PubChem BioAssay.
# FID counter: displaces DNA intercalator in HCV helicase counter-screen; DNA fluorescent intercalator displacement, fluorescence; inhibition, % at 7.9 µM; 0.17% of 290,000 active; in the data active means inhibition above about 37%;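 further: 0% = vehicle and 100% = reference compound; higher means more ethidium bromide displaced from hairpin DNA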
# VIM-2 inhibitor: inhibitors of Pseudomonas aeruginosa VIM-2 metallo-beta-lactamase; purified VIM-2, nitrocefin hydrolysis, epi-absorbance fluorescence; 0.89% of 290,000 active; inhibition, % at 5.6 µM;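 active means inhibition above the mean of all tested compounds plus 3 SD, cutoff set per screening run, cut at about 7.5% in these data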;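 further: red hydrolysis product quenches plate fluorescence so inhibitors raise well fluorescence; 0% = enzyme with DMSO and 100% = DMSO without enzyme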
# IMP-1 inh-1: blocks Pseudomonas aeruginosa IMP-1 metallo-beta-lactamase; purified IMP-1, nitrocefin hydrolysis, epi-absorbance fluorescence; inhibition, % at 5.6 µM; 0.45% of 290,000 active;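 active means inhibition above the mean plus 3 SD of all compounds in the same screening run, cut at about 4.5% in these data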;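 further: 0% = IMP-1 with DMSO and 100% = DMSO wells lacking enzyme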
#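 System: Purified recombinant IMP-1 metallo-beta-lactamase enzyme | Measured by: Fluorescence quenching readout, ex 480/em 530 nm | Replication: Singlicate | Incubation: 15 min preincubation plus 25 min reaction at 25 °C | Evaluation: Percent inhibition from optical density relative to buffer-blank wells | Benchmarks: DMSO with and without IMP-1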
# UBC9 SUMO inh: blocks human SUMOylation mediated by UBC9 | HTRF SUMOylation assay, SAE1/SAE2 + UBC9, in vitro | inhibition, % at 35 µM | 0.36% of 290,000 active; in the data active means inhibition above about 50%, passing the limit was not always enough
# Target sequence (P63279 whole entry, looked up): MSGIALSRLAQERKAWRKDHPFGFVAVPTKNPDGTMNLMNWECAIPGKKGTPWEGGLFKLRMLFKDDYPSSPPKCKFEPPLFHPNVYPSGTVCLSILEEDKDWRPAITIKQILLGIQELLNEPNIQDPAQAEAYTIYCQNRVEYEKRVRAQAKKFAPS
# NALP1 yeast inh: NALP1 inhibition; S. cerevisiae NALP1/ASC/caspase-1 growth, X-gal OD620, 72 h; inhibition, % at 10 µM; 0.61% of 280,000 active; AID 2071; in the data active means inhibition mostly above about 24%, no sharp cut-off; inactive means mostly below about 32%
# SUMO Mot1 rescue: SUMOylation pathway inhibition by Mot1-301 growth rescue; 1% of 320,000 active; growth rescue, % at 18.8 µM; S. cerevisiae Mot1-301 growth rescue, ATP luminescence, 38.5C; percent above DMSO median, 100 means doubled;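 active means every valid replicate shows activation above 250% relative to neutral control wells; inactive means the rest, any valid replicate at or below 250%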;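 further: OY570 slx delta 5 strain wells were the positive control but not used for scaling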
# IMP-1 inh-2: selectivity counter-screen for VIM-2 inhibitors: IMP-1 metallo-beta-lactamase inhibitors; shares compounds with VIM-2 inhibitor; AID 1856; inhibition, % at 5.6 µM; 1,300 tested, under 10 active; purified IMP-1, nitrocefin hydrolysis, epi-absorbance fluorescence; call rule not given here;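 further: 0% = enzyme with vehicle and 100% = vehicle without enzyme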
# VIM-2 FRET ctr: VIM-2 FRET inhibition, artifact counter-screen. purified VIM-2, CCF2 FRET substrate hydrolysis. 23% of 1,300 active. inhibition, % at 5.6 µM. shares compounds with VIM-2 inhibitor;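 active means inhibition above the mean of all tested compounds plus 3 SD, cut at about 19% in these data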;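 further: 0% = VIM-2 plus DMSO and 100% = no enzyme wells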
# TEM-1 counter: selectivity counter-screen for VIM-2 inhibitors: E. coli TEM-1 inhibitors; 3% of 1,300 active; shares compounds with VIM-2 inhibitor; Purified TEM-1, nitrocefin hydrolysis, epi-absorbance fluorescence; inhibition, % at 5.6 µM;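 active means inhibition above that campaign's mean inhibition plus 3 SD, cut at about 0.46% in these data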;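 further: 0% = TEM-1 with DMSO and 100% = TEM-1 with 100 µM potassium clavulanate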
# Target sequence (P62593 whole entry, looked up): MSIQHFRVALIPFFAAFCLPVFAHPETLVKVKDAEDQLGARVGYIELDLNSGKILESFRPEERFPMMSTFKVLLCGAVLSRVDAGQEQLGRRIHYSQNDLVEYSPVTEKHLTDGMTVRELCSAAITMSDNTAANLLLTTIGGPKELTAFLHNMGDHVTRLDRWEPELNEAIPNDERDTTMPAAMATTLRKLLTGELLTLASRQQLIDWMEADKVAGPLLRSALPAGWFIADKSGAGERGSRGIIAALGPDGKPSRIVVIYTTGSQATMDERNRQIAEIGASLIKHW
# VIM-2 confirm 2: confirmation of P. aeruginosa VIM-2 metallo-beta-lactamase inhibitors. purified VIM-2, nitrocefin hydrolysis, epi-absorbance. shares compounds with VIM-2 inhibitor. inhibition, % at 5.6 µM. 96% of 1,300 active;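 active means inhibition of the VIM-2 beta-lactamase enzyme above about 11% from the earlier first-round screen, limit read from the data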;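 further: 0% = VIM-2 with DMSO and 100% = buffer wells without enzyme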
# The depositor's hits bear a star; . = no result shown. Only some compounds are listed: those with a hit (about 2.9% of all), similar ones and a draw of the others.
SMILES,FID counter,VIM-2 inhibitor,IMP-1 inh-1,UBC9 SUMO inh,NALP1 yeast inh,SUMO Mot1 rescue,IMP-1 inh-2,VIM-2 FRET ctr,TEM-1 counter,VIM-2 confirm 2
Fc1ccc(NCc2cccnc2)cc1,-1.0,-0.8,-6.2,1.4,-15.8,-9.3,.,.,.,.
O=C(/C=C/c1ccccc1)NCC1(c2ccccc2)CCOCC1,-23.1,-2.2,-2.5,-6.7,.,-18.6,.,.,.,.
O=C(C1CCCO1)N1N=C(c2ccc(Br)cc2)CC1c1ccco1 (centres undefined),-24.9,18.4*,-2.4,4.8,31.4,128.2,-3.0,57.3*,-4.7,36.1*
COc1cnc(-c2ccccn2)nc1Oc1ccc(Cl)c2ccccc12,-9.2,39.5*,-3.6,-16.2,5.4,.,-4.5,-29.9,-6.2,75.9*
COc1ccc(C(=O)NC(C)c2ccc(-n3ccnc3)cc2)c(OC)c1OC (centres undefined),-28.8,30.2*,-1.8,-4.5,12.2,0.4,-4.2,-6.3,-6.5,39.8*
CCSc1ccc2nnc(-c3cccc(F)c3)n2n1,-13.1,12.4*,-1.9,30.3,20.7,10.8,-3.3,-8.6,-6.3,23.1*
Cc1ccc(C2=NN(C(=O)C3CCCO3)C(c3ccco3)C2)cc1 (centres undefined),-31.0,14.2*,-1.6,2.2,-11.6,-16.5,-2.7,27.2*,-5.8,17.1*
CCN(CC)CCCNC(=O)c1cc2c(=O)n(CC)c3ccccc3c2s1,5.8,14.1*,-1.6,20.5,28.9,-22.9,-1.9,0.8,-5.3,20.9*
CCN(CC)c1nc2c3c(nc4c(c3c1C#N)CC(=O)N4c1ccc(Cl)cc1)NC(C)=N2,7.5,-1.6,-4.1,38.1,25.1,13.4,.,.,.,.
CCN1CCN(c2ccc(NC(=O)c3cc(S(=O)(=O)N4CCCC4)ccc3Cl)cc2)CC1,.,.,.,.,.,-4.9,.,.,.,.
Cc1cc(NCCCn2ccnc2)n2ncc(-c3ccccc3)c2n1,15.4,57.1*,-1.9,10.4,-0.8,7.1,-0.7,-14.5,1.4*,73.0*
Cc1ccc2c(c1)c(N=Nc1cccc(C(=O)O)c1)c(O)n2C,-25.3,-1.3,0.4,5.8,-3.4,3.1,.,.,.,.
S=c1[nH]nc(-c2ccc3ncccc3c2)n1-c1ccc2c(c1)OCCO2,-12.4,26.5*,-0.5,-2.7,-14.2,-3.3,-2.3,51.8*,-5.7,33.2*
COc1ccccc1NS(=O)(=O)c1ccc(Cl)c(NC(=O)CN2C(=O)c3ccccc3C2=O)c1,-5.0,-2.5,-3.0,-12.7,21.7,-2.2,.,.,.,.
CN1CCN(c2ccc(NC(=S)NC(=O)c3cccc4ccccc34)cc2)CC1,22.1,19.6*,0.8,12.1,10.1,-2.9,-2.5,-7.6,-6.2,29.2*
CN1CCN(c2ccc(NC(=S)NC(=O)/C=C/c3ccco3)cc2)CC1,12.6,50.4*,1.2,8.0,-10.8,5.4,-0.2,-2.5,-2.4,67.3*
COc1cnc(-c2ccccn2)nc1Oc1ccccc1Cl,-13.7,17.1*,-1.8,6.1,25.8,-8.0,-4.0,-25.9,-4.4,45.8*
Nc1nccc(-c2ccc(-n3cnc4ccccc43)cc2)n1,-11.1,18.1*,-3.7,9.1,34.3,82.4,-3.9,-5.7,-6.3,38.5*
CC1=N/C(=C\c2ccccc2Cl)C(=O)O1,.,.,.,.,.,-0.4,.,.,.,.
Cc1onc(-c2ccccc2)c1C(=O)N/N=C/c1ccco1,-23.9,34.1*,-4.6,12.3,10.8,-22.4,-4.2,2.7,-5.2,1.8
COc1ccc(-c2ccnc3c(C(=O)O)cnn23)cc1,6.4,1.3,-2.8,45.4,2.3,7.4,.,.,.,.
Cc1ccc(C)c(NC(=O)Cn2c([N+](=O)[O-])cnc2C)c1,2.6,-2.5,-2.1,26.5,3.9,-23.6,.,.,.,.
COCCCNc1nc(N)c([N+](=O)[O-])c(Nc2cc(OC)ccc2OC)n1,-2.1,-1.1,-2.9,2.5,-3.8,-4.6,.,.,.,.
CCc1cc(=O)oc2c(C)c(OC(C)C(=O)NCCCn3ccnc3)ccc12 (centres undefined),-4.4,19.5*,-0.6,17.2,18.4,-2.5,-1.9,-6.8,-6.1,30.3*
O=c1c2ccccc2oc2cc(NCCCN3CCOCC3)ccc12,5.7,16.9*,-0.4,54.6*,-4.6,3.9,-2.5,-8.1,-11.6,21.8*
SMILES,FID counter,VIM-2 inhibitor,IMP-1 inh-1,UBC9 SUMO inh,NALP1 yeast inh,SUMO Mot1 rescue,IMP-1 inh-2,VIM-2 FRET ctr,TEM-1 counter,VIM-2 confirm 2
Cn1c(-c2sccc2OCc2ccccc2)n[nH]c1=S,-3.9,35.2*,-2.3,-21.3,-17.4,9.1,-2.4,71.7*,-7.1,54.2*
CCCCc1cc(=O)oc2c(C)c(OCC(=O)NCCN3CCOCC3)ccc12,12.1,4.9,1.2,10.9,35.3,27.2,.,.,.,.
C(=N/N1CCN(c2ccccc2)CC1)/c1ccncc1,-7.2,1.0,-0.7,3.9,3.2,-2.0,.,.,.,.
COc1cc(C(C)=O)ccc1OCC(O)Cn1nc(C)c(C(C)=O)c1C (centres undefined),-17.4,-0.4,-3.6,10.5,16.2,117.9,.,.,.,.
CC(O)CNc1ccc(-c2nn(C)c(=O)c3ccccc23)cc1[N+](=O)[O-] (centres undefined),-5.2,19.4*,-2.2,4.7,15.6,9.2,-3.0,-1.4,-5.5,39.1*
CCC(C)NC(=O)C(NS(=O)(=O)c1ccc2c(c1)c(=O)n(C)c(=O)n2C)c1ccccc1 (centres undefined),-3.6,-1.8,-3.4,21.7,-15.0,-0.2,.,.,.,.
CCOC(=O)c1cnc2ccc(OCC)cc2c1NCCCN1CCOCC1,54.6*,32.2*,-3.7,-1.8,24.0,-4.8,-2.8,-3.4,-5.6,45.0*
COc1cc(NC(=O)c2ccco2)c(C(=O)O)cc1OC,-2.5,-1.8,-2.1,-1.0,0.5,-10.3,.,.,.,.
COc1ccc(C#Cc2c(-c3ccccc3)n(C)c3ccccc23)cc1,.,.,.,.,.,5.8,.,.,.,.
O=C(NCCN1CCOCC1)c1cccn2c(=O)c3c4c(sc3nc12)CCCC4,-8.7,16.8*,-1.1,-8.7,.,-6.7,-3.4,-0.7,-7.6,47.0*
CC(=O)Nc1ccc(Oc2nc(C(F)(F)F)nc3ccccc23)cc1,-12.6,21.2*,-1.7,9.1,5.0,10.6,-2.9,0.2,-5.4,30.5*
